The full list was thinned out, with hits kept by preference.
IDH1 mut inh – inhibitors of IDH1 R132H reductase, primary screen, biochemical, plate reader, single point. inhibition, % at 10 µM. 0.18% of 70,000 active. diaphorase/resazurin fluorescence, 60 min. Isocitrate dehydrogenase [NADP] cytoplasmic (Homo sapiens), O75874. AID 624101, 2012; in the data active = inhibition above about 34%; inconclusive = no clear call, values can overlap the other calls; inactive = below about 11%
Target sequence (O75874 whole entry R132H): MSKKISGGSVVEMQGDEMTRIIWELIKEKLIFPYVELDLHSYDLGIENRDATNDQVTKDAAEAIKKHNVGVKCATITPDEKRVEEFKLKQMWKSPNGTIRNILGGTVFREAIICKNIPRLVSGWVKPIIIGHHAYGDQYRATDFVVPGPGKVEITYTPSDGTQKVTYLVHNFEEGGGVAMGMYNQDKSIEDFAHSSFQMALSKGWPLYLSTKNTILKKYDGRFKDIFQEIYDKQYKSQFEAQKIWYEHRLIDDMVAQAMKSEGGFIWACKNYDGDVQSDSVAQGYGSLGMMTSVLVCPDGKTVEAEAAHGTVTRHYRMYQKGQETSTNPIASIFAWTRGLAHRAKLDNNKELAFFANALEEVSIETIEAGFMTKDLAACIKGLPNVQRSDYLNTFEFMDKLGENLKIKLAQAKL
KDM4C inh – inhibitors of GASC-1 (KDM4C) histone demethylase, primary screen, biochemical, single concentration HTS; Lysine-specific demethylase 4C (Homo sapiens), Q9H3R0; 0.15% of 96,000 active; GST-KDM4C 2-372, H3K9me3 peptide, LANCE TR-FRET; inhibition, % at 12.5 µM;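 active = mean replicate inhibition above about 25%, with at least 55% of replicates also reaching it, limit read from the data, passing the limit was not always enough; inconclusive = only one of those two conditions met; inactive = neither condition met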
Target sequence (Q9H3R0 2-372 limits assumed): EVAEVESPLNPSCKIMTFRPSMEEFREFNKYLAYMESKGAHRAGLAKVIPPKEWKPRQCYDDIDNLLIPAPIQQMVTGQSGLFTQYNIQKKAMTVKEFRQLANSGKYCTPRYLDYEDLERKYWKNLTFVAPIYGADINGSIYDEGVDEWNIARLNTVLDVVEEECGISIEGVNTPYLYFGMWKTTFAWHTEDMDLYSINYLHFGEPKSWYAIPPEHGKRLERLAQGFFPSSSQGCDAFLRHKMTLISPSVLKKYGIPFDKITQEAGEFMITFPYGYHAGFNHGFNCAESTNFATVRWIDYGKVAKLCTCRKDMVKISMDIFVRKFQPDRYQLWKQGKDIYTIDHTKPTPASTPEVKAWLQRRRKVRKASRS
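reagent = H3K9me3 peptide substrate, Fe(II), 2-oxoglutarate | system = GST-tagged GASC-1 (JMJD2C) catalytic fragment, aa 2-372 | amount = enzyme final amount 10 nM | read-out = Fall in 671/618 emission ratio as inhibition | medium = HEPES buffer, pH 7.5, plus ascorbate | schedule = 30 min reaction, 60 min detection, RT | measured by = LANCE TR-FRET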
T cruzi growth-1 – T. cruzi intracellular proliferation inhibitors, primary screen, cell-based, beta-gal Tulahuen parasites, NIH3T3 host, luminescence. 5.9% of 77,000 active. inhibition, % at 8.34 µM. T. cruzi beta-gal in NIH3T3, GalScreen luminescence, 90 h;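 active = mean inhibition above about 93%, with at least 55% of replicates each passing it, limit read from the data, passing the limit was not always enough; inconclusive = only one of those two conditions holds; inactive = neither condition holds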
T cruzi growth-2 – T. cruzi intracellular proliferation inhibitors, confirmation, cell-based, NIH3T3 host, beta-gal parasite, luminescence, cherry-pick | shares compounds with T cruzi growth-1 | 72% of 5,600 active | inhibition, % at 8.35 µM | T. cruzi beta-gal in NIH3T3, GalScreen luminescence, 90 h;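 active = mean replicate inhibition above about 95% and at least 55% of replicates individually reaching it, limit read from the data; inconclusive = only one of the two criteria is met; inactive = neither criterion is met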
T cruzi growth-3 – inhibitors of intracellular T. cruzi replication, confirmation, NIH3T3 host cells, beta-gal parasites, cherry-pick, set 2; shares compounds with T cruzi growth-1; T. cruzi beta-gal in NIH3T3, GalScreen luminescence, 90 h; inhibition, % at 2.09 µM; 21% of 5,600 active; AID 651740, 2012;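 active = mean inhibition above about 95%, with at least 55% of replicates also reaching it, limit read from the data; inconclusive = meets just one of the two conditions; inactive = meets neither condition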
3T3 cytotox – cytotoxicity in mouse NIH/3T3 fibroblasts, confirmation, cytotoxicity control for T. cruzi proliferation inhibitor project, cell-based, cherry-pick, single point | 14% of 5,600 active | NIH/3T3 viability, CellTiter-Glo ATP luminescence, 90 h | cytotoxicity (signal decrease), % at 8.35 µM | shares compounds with T cruzi growth-1 | AID 651742, 2012;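 active = mean signal decrease across replicates above about 35% based on untreated-well scatter, with enough replicates individually passing, limit read from the data; inconclusive = no rule stated though some were filed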
NIH3T3 tox 2 – NIH/3T3 fibroblast cytotoxicity, confirmation, cytotoxicity control, cell-based, cherry-pick, single point, set 2. shares compounds with T cruzi growth-1. NIH/3T3 viability, CellTiter-Glo ATP luminescence, 90 h. inhibition, % at 24.9 µM. 56% of 5,600 active. AID 651744, 2012;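 active = mean loss of cell viability signal at or above a set limit, and enough replicates individually reaching it; inconclusive = meets only the mean limit or only the replicate share; inactive = meets neither condition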
Each line names hits and unclear results; the compound was inactive in the other large screens (follow-up assays come after a bar, where shown).

C[C@H](CO)N1C[C@H](C)[C@H](CN(C)Cc2ccc(Cl)c(Cl)c2)Oc2c(NC(=O)Nc3ccc(F)cc3)cccc2C1=O	none (no result: IDH1 mut inh)
COc1cc(CN2CC3(CCN(C(=O)NC(C)C)CC3)c3c(n(C)c4cc(OC)ccc34)[C@H]2CO)cc(OC)c1	none (no result: IDH1 mut inh, T cruzi growth-1)
C[C@@H]1CN([C@H](C)CO)C(=O)c2cc(N(C)C)ccc2O[C@@H](C)CCCCO[C@H]1CN(C)C(=O)Nc1cccc2ccccc12	none (no result: KDM4C inh)
C[C@@H]1CN([C@H](C)CO)C(=O)c2cccc(NC(=O)c3cnccn3)c2O[C@H]1CN(C)Cc1ccc(C(F)(F)F)cc1	none
CC(=O)N1CCCCN2[C@@H](CO)[C@H](c3ccc(-c4ccc(F)cc4)cc3)[C@@H]2C1	none (no result: IDH1 mut inh)
CN(C)C(=O)c1ccc(-c2ccc([C@@H]3[C@@H](CO)N(C(=O)C4CC4)[C@H]3C#N)cc2)cc1	none (no result: IDH1 mut inh)
COc1cccc(-c2cnc3c(c2)C(=O)N([C@@H](C)CO)C[C@@H](C)[C@H](CN(C)CC2CCOCC2)O3)c1	none
O=C(O)C[C@@H]1C[C@H]2c3cc(NC(=O)NC4CCCC4)ccc3O[C@H]2[C@H](CO)O1	none
Cc1ccc(S(=O)(=O)Nc2ccc3c(c2)C(=O)N([C@H](C)CO)C[C@H](C)[C@H](CN(C)S(=O)(=O)c2ccccc2)OCCCC[C@H](C)O3)cc1	T cruzi growth-1 112.6 | T cruzi growth-2 112.7 | T cruzi growth-3 inactive | 3T3 cytotox inactive | NIH3T3 tox 2 inactive
C[C@@H]1CCCCO[C@H](CN(C)Cc2ccc3c(c2)OCO3)[C@@H](C)CN([C@@H](C)CO)C(=O)c2cc(NC(=O)Nc3ccc(F)cc3)ccc2O1	T cruzi growth-1 105 | T cruzi growth-2 102 | T cruzi growth-3 104 | 3T3 cytotox inactive | NIH3T3 tox 2 105
CCOC(=O)c1c(NC(=O)CSc2nc(C)cc(C(F)(F)F)n2)sc2c1CCCC2	none (no result: KDM4C inh, T cruzi growth-1)
COc1ccc(NC(=O)Nc2cccc3c2O[C@@H](CN(C)CC2CCCCC2)[C@@H](C)CN([C@@H](C)CO)C3=O)cc1	none (no result: IDH1 mut inh)
COC(=O)C[C@@H]1C[C@@H]2c3cc(NC(=O)C4CCOCC4)ccc3O[C@@H]2[C@H](CO)O1	none
COc1cccc(S(=O)(=O)Nc2ccc3c(c2)OC[C@H](C)N(Cc2ccccc2F)C[C@@H](C)[C@H](OC)CN(C)C3=O)c1	none
C[C@@H]1CN([C@H](C)CO)C(=O)Cc2cc(NC(=O)Cc3cn(C)c4ccccc34)ccc2O[C@H]1CN(C)Cc1ccc(C(F)(F)F)cc1	T cruzi growth-1 100.0 | T cruzi growth-2 104.8 | T cruzi growth-3 inactive | 3T3 cytotox inconclusive | NIH3T3 tox 2 71.2
CC(C)[C@H](C)NC(=O)N(C)C[C@H]1OCc2ccccc2-c2c(n(C)c3ccccc23)C(=O)N([C@@H](C)CO)C[C@@H]1C	none (no result: IDH1 mut inh)
C[C@@H]1CN([C@H](C)CO)C(=O)c2cc(C#CC3CCCC3)cnc2O[C@H]1CN(C)Cc1ccncc1	none
COc1ccc(C(=O)C(C)Oc2ccc(NC(=O)c3cccc(OC)c3)cc2)cc1 (configuration not stated)	none (no result: KDM4C inh, T cruzi growth-1)
O=C(Nc1ccccc1)N1CCCCN2[C@H](CO)[C@H](c3ccc(-c4ccccc4F)cc3)[C@@H]2C1	T cruzi growth-1 100.9 (no result: IDH1 mut inh) | T cruzi growth-2 111.0 | T cruzi growth-3 inactive | 3T3 cytotox inactive | NIH3T3 tox 2 inactive
O=C(N[C@H]1CC[C@H](CCNS(=O)(=O)c2ccc(F)cc2)O[C@H]1CO)C1CC1	none (no result: T cruzi growth-1)
CC(C)NC(=O)N(C)C[C@@H]1OCCCC[C@@H](C)Oc2ccc(NC(=O)Nc3ccc4c(c3)OCO4)cc2C(=O)N([C@H](C)CO)C[C@@H]1C	none
C[C@@H]1CN([C@H](C)CO)C(=O)c2cc(NS(=O)(=O)c3ccc(Cl)cc3)ccc2O[C@@H]1CN(C)S(=O)(=O)c1ccc(Cl)cc1	none
C[C@@H]1CCCCO[C@@H](CN(C)C(=O)Nc2cccc3ccccc23)[C@H](C)CN([C@@H](C)CO)C(=O)c2cc(NS(=O)(=O)c3ccc(Cl)cc3)ccc2O1	T cruzi growth-1 98 (no result: IDH1 mut inh) | T cruzi growth-2 107 | T cruzi growth-3 117 | 3T3 cytotox inactive | NIH3T3 tox 2 inactive
Cc1ccc(S(=O)(=O)Nc2ccc3c(c2)C(=O)N([C@H](C)CO)C[C@H](C)[C@@H](CN(C)S(=O)(=O)c2ccc(Cl)cc2)OCCCC[C@@H](C)O3)cc1	T cruzi growth-1 108 | T cruzi growth-2 106 | T cruzi growth-3 inactive | 3T3 cytotox inactive | NIH3T3 tox 2 45
C/C=C/c1cnc2c(c1)C(=O)N([C@H](C)CO)C[C@@H](C)[C@H](CN(C)S(=O)(=O)c1ccccc1F)O2	none (no result: T cruzi growth-1)
C[C@H](CO)N1C[C@H](C)[C@@H](CN(C)Cc2ccc(Cl)c(Cl)c2)Oc2ccc(NC(=O)C3CC3)cc2CC1=O	T cruzi growth-1 115 | T cruzi growth-2 105 | T cruzi growth-3 inactive | 3T3 cytotox inactive | NIH3T3 tox 2 inactive
C[C@@H]1CCCCO[C@H](CN(C)C)[C@@H](C)CN([C@@H](C)CO)C(=O)c2cc(NC(=O)Nc3ccc(F)cc3)ccc2O1	none
C[C@H]1CN([C@@H](C)CO)C(=O)CCCn2cc(nn2)CO[C@@H]1CN(C)C(=O)Nc1cccc(C(F)(F)F)c1	none
C[C@H]1CN([C@@H](C)CO)C(=O)CCCn2nncc2CO[C@@H]1CN(C)Cc1ccc(C(=O)Nc2ccccc2N)cc1	T cruzi growth-1 103 (no result: IDH1 mut inh) | T cruzi growth-2 111 | T cruzi growth-3 inactive | 3T3 cytotox inactive | NIH3T3 tox 2 inactive
C[C@H](CO)N1C[C@H](C)[C@@H](CN(C)C(=O)Nc2cccc3ccccc23)OCCCC[C@H](C)Oc2ccc(NC(=O)CCCN(C)C)cc2C1=O	none
C[C@@H]1CN([C@H](C)CO)C(=O)c2cc(NS(=O)(=O)c3ccc(Cl)cc3)ccc2O[C@@H](C)CCCCO[C@H]1CN(C)Cc1ccc(C(F)(F)F)cc1	none (no result: IDH1 mut inh)
CC(=O)N(C)C[C@@H]1Oc2cc(C#CC3CCCCC3)ccc2S(=O)(=O)N([C@H](C)CO)C[C@H]1C	T cruzi growth-1 inconclusive (no result: IDH1 mut inh) | T cruzi growth-2 108 | T cruzi growth-3 inactive | 3T3 cytotox inactive | NIH3T3 tox 2 64

Source: PubChem
